# MrgX1 allo act = human MrgX1 positive allosteric modulation, primary screen | Q96LB2 | MrgX1-HEK293, Fluo-4 calcium flux, FDSS; hits give high values | B-score at 10 µM | hit rate 0.63% among 310,000;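 active = plate-corrected calcium response at least 3 library SD above typical, normal starting fluorescence, not activating the receptor alone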;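 also: compound read alongside a low EC10 to EC30 dose of BAM8-22 agonist; peak minus trough fluorescence over baseline measured at the second addition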
# Target sequence (Q96LB2 whole entry, looked up): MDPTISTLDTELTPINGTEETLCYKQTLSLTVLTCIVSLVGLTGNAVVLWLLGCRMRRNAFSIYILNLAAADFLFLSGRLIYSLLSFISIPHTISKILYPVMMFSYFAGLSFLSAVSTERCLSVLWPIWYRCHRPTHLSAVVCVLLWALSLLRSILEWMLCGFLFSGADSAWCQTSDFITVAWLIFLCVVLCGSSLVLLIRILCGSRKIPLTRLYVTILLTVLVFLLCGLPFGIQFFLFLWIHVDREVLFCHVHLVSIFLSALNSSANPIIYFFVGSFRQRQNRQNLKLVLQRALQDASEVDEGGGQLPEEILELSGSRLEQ
# MrgX1 antagonist = human MrgX1 receptor antagonism, primary screen; Q96LB2; MRGX1-HEK293 calcium flux, Fluo-4, BAM8-22 antagonism; hits give low values; B-score at 10 µM; hit rate 1.3% among 310,000; AID 588676;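 active = calcium-response B-score plate-corrected more than 3 library SD below zero, starting fluorescence within 5 deviations, no agonist response on first addition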;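 also: peak minus trough fluorescence over baseline after final BAM8-22 challenge near maximal dose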
# RGS4 act = RGS4 potentiation or activation. hit rate 0.92% among 310,000. HEK293 M3R/inducible RGS4, carbachol calcium flux Fluo4; hits give low values. B-score at 10 µM;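 active = B-score of the integrated calcium signal more than 4 SD below the library mean, with starting fluorescence not abnormally high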;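 also: negative B-score means reduced calcium response which marks RGS4 activation or potentiation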
#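 Also added: carbachol at ECmax as muscarinic agonist stimulus; Assay system: HEK293 cells with stable M3R and inducible RGS4; Timing: overnight RGS4 induction, 30 min dye load 37 °C, 20 min compound RT; Measured by: Fluo4-AM (2 µM) calcium-flux fluorescence, kinetic read.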
# RGS4 block = human RGS4 inhibition. HEK293 M3R/RGS4 inducible, Fluo-4 calcium flux; hits give high values; triggered by carbachol at its EC20. hit rate 0.45% among 310,000. P49798. B-score at 10 µM. AID 463165;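 active = B-score, a plate-corrected calcium signal, over three deviations above library mean, with baseline fluorescence within five deviations of library mean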;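 also: RGS4 expression induced by doxycycline in cells with stable M3 receptor; B-score is computed from the integrated fluorescence ratio over baseline after carbachol; higher B-score means a larger calcium signal and so more RGS4 inhibition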
# PHOSPHO1 block = blocks human PHOSPHO1 phosphatase activity. recombinant PHOSPHO1, absorbance phosphatase assay. inhibition, % at 13.3 µM. Q8TCT1. hit rate 1.1% among 290,000; in the data active = inhibition above about 60%
# Target sequence (Q8TCT1 whole entry, looked up): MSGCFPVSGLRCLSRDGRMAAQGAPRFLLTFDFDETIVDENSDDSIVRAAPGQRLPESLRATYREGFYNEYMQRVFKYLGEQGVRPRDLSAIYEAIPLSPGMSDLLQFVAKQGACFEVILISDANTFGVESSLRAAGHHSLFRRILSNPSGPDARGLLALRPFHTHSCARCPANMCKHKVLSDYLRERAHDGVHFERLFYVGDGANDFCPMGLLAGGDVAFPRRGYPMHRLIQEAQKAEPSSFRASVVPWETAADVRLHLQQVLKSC
# MrgX1 ag = agonists of human MrgX1 receptor. Q96LB2. MrgX1-HEK293 cells, Fluo-4 calcium fluorescence, agonist mode; hits give high values. B-score at 10 µM. hit rate 0.44% among 310,000. AID 588627;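 active = calcium response B-score plate-corrected fluorescence ratio at least 3 library SD, with starting fluorescence B-score inside 5 SD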
#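 Assay system: stable human MrgX1 HEK293 cell line. Quantity: 15,000 cells per well. Schedule: cells plated overnight, dye loaded 0.5 h 37 °C, 0.5 h room temperature. Detection: Fluo-4 NW calcium-flux fluorescence, kinetic read. Read-out basis: peak-minus-minimum fluorescence over baseline, converted to B scores. Control set: positive and negative control wells on each plate.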
# Numbers without * were called inactive; i = inactive; · = no result given. A selection: hits, their analogues and other compounds. The true share with any hit is near 4.5%.
SMILES,MrgX1 allo act,MrgX1 antagonist,RGS4 act,RGS4 block,PHOSPHO1 block,MrgX1 ag
O=C1C2C3C=CC(C3)C2C(=O)N1/N=C/c1cn(Cc2ccc(F)cc2)c2ccccc12 (stereo not drawn),i,i,-8.01*,i,21.5,i
CC(=O)N1CCOc2ccc(S(=O)(=O)N3CCC(C(=O)Nc4cc(C)ccc4C)CC3)cc21,i,i,i,i,-14.5,i
CN1CCc2nc3ccc(Cl)cc3c(-c3ccccc3Cl)c2C1,i,i,-8.64*,i,-18.2,i
COc1ccc(C2=NOC(C(=O)NCCCN3CCOCC3)C2)cc1 (stereo not drawn),i,-5.13*,i,i,10.5,i
CN(C1CCCCC1)S(=O)(=O)c1ccc(S(=O)(=O)N(CC(=O)Nc2ccccc2)C2CC2)cc1,i,i,i,i,13.9,i
O=C(Nc1cccnc1)c1cccc(S(=O)(=O)N2CCc3ccccc32)c1,i,i,i,i,26.7,i
O=C(c1cccs1)N1CCCC(N2CCN(c3ccc(F)cc3)CC2)C1 (stereo not drawn),i,i,i,i,23.5,i
COc1cccc([C@@H]2CC=C(C(=O)O)[C@H](c3ccccc3F)N2S(=O)(=O)c2ccc(C)cc2)c1,8.35*,i,·,·,·,i
O=C(CN1CCCCCC1)N1c2ccccc2C=Cc2ccccc21,i,i,-7.61*,i,-9.1,i
Cc1nnc(SCC(=O)N2CC(=O)Nc3ccccc32)n1-c1ccccc1,i,i,i,i,8.7,i
O=C(NCc1ccc(F)cc1)c1ccc(CNc2c(N3CCOCC3)c(=O)c2=O)cc1,i,i,i,i,60.8*,i
CN(c1ccccc1)S(=O)(=O)c1nnc(NC(=O)C2CCCCC2)s1,i,i,i,i,70.0*,i
CC(C)C(c1nnnn1Cc1ccc(F)cc1)N1CCN(Cc2ccc3c(c2)OCO3)CC1 (stereo not drawn),i,i,-7.23*,i,-11.0,i
CC1=C(C#N)c2nc(N)c(C#N)c(C)c2/C1=C\c1ccc(OCC(=O)O)c(Cl)c1,i,-5.37*,i,i,71.4*,i
C=CCn1c(Cc2c[nH]c3ccccc23)n[nH]c1=S,i,i,i,i,95.3*,i
CCOC(=O)C1=C(C)N(CCCC(=O)NCc2ccc3c(c2)OCO3)C(=O)NC1c1ccc(Br)cc1 (stereo not drawn),i,i,·,·,10.9,i
CC1=[N+](C)N(c2ccccc2)C(=O)C1N=Cc1c(Cl)cccc1Cl (stereo not drawn),i,i,i,i,21.7,30.7*
CN(CCOc1ccccc1)C(=O)c1cc([N+](=O)[O-])cc([N+](=O)[O-])c1,i,i,i,i,-23.9,i
O=C(Cn1c2ccccc2c(=O)c2ccccc21)Nc1cccc(F)c1,i,i,i,i,-2.4,i
CCCCN1C(=O)C2(NNc3ccccc3O2)c2ccccc21 (stereo not drawn),i,-6.05*,i,i,73.3*,i
O=C(N/N=C/c1ccc(OC(=O)c2ccc([N+](=O)[O-])cc2)cc1)c1cccnc1,i,i,i,i,62.8*,i
Cc1cn2c(=O)c(C(=O)NCc3ccc4c(c3)OCO4)cnc2s1,i,i,i,i,·,i
COc1ccc(C(=O)c2ccc(Cl)c([N+](=O)[O-])c2)cc1,7*,i,i,i,-50.9,i
Cc1ccc(C(=O)/C=C/c2ccccc2)o1,i,i,i,i,4.8,27.6*
NC(=O)NCCC1=CCCCC1,i,i,i,i,28.0,i
SMILES,MrgX1 allo act,MrgX1 antagonist,RGS4 act,RGS4 block,PHOSPHO1 block,MrgX1 ag
O=C(N/N=C/c1ccc2cccc(OCc3ccccc3)c2n1)c1ccc(Br)cc1,i,i,-10.4*,i,11.5,i
N#Cc1c(NC(=S)NC(=O)c2ccccc2)sc2c1CCN(CCc1ccccc1)C2,i,i,i,i,14.4,57.7*
COc1ccc(-c2noc(N3CCCC(C(=O)Nc4ccc(C(C)=O)cc4)C3)n2)cc1 (stereo not drawn),i,i,i,i,7.2,i
Cc1cccc(-c2nnc(SCc3ccc(C#N)cc3)n2Cc2ccco2)c1,i,i,i,i,64.4*,i
CCOC1Cc2ccccc2N(C(N)=O)c2ccccc21 (stereo not drawn),i,i,i,i,3.9,i
O=C(OCCCOC(=O)c1ccc([N+](=O)[O-])o1)c1ccc([N+](=O)[O-])o1,i,i,i,i,·,i
CC(C)n1c(-c2ccc(C(C)(C)C)cc2)n[nH]c1=S,i,i,i,i,99.1*,i
Cn1c(-c2c(N)n(CCc3ccccc3)c3nc4ccccc4nc23)nc2ccccc21,i,i,i,i,-6.4,29.4*
CCOc1ccc2nc3c(cc2c1)CN(CCCO)C(=NCCOC)S3,i,i,i,i,91.3*,i
CC(C)NC(=O)c1cc(-c2cccs2)nc2ccccc12,i,i,i,i,·,i
Cc1ccc(NC(=S)NNC(=O)c2c([N+](=O)[O-])c(C)nn2C)cc1,i,i,i,i,76.1*,i
O=c1cc(-c2ccccc2Cl)oc2c(NS(=O)(=O)c3cc(Cl)cc(Cl)c3O)ccc(O)c12,i,i,i,i,3.7,40.4*
CN1CCC(C2(O)c3ccccc3CSc3sccc32)CC1 (stereo not drawn),i,i,·,·,-8.3,i
CCOc1ccc(/C=C2/SC(=S)N(CCC(=O)Nc3ccc(C(=O)O)cc3)C2=O)cc1,i,i,i,i,-7.5,i
Cc1ccc(/C=C2/NC(=O)N(Cc3ccccc3F)C2=O)s1,i,-7.48*,i,i,-0.7,i
COc1ccc(NC(=O)/C(=C/c2ccc3c(c2)OCO3)NC(C)=O)cc1,i,i,i,i,-11.4,i
O=C1C2C3CCC(C3)C2C(=O)N1Cc1ccccc1 (stereo not drawn),i,i,i,i,-82.0,i
CCOC(=O)c1c(CN2CCN(C)CC2)n(C)c2cc(Br)c(OC)cc12,i,i,i,i,10.9,i
Cc1coc2c(C)c3oc(=O)c(CCC(=O)NCCCN4CCOCC4)c(C)c3cc12,i,i,i,i,39.5,i
Cc1ccccc1Nc1nc(CSc2nnnn2-c2ccccc2)cs1,i,i,i,i,95.4*,i
C=CCn1c(N)c(C(=O)NCCC2=CCCCC2)sc1=S,i,i,i,i,76.6*,i

# Screening results as filed in PubChem BioAssay.
